Laboratory results taken from ChEMBL document CHEMBL1140300, “Synthesis and pharmacological characterization of exo-2-(2'-chloro-5-pyridinyl)-7-(endo and exo)-aminobicyclo[2.2.1]heptanes as novel epibatidine analogues” (J Med Chem, 2005).

Legend:
[1] = target: Neuronal acetylcholine receptor; alpha4/beta2 (Rattus norvegicus, UniProt P09483+P12390); test: Displacement of [3H]epibatidine from alpha4beta2 nAChR in rat cerebral cortex; assay type: tissue-based
[2] = target: Neuronal acetylcholine receptor subunit alpha-7 (Homo sapiens, UniProt P36544); test: Displacement of [125]iodoMLA from alpha-7 nAChR
Mus musculus [3] = test: Antinociceptive activity in sc dosed mouse by tail-flick method; assay type: functional
Procedure, shortened: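 Mouse tail-flick (D'Amour–Smith): tail exposed to heat lamp, latency to flick recorded. Control latency (2–4 s) taken per mouse before treatment, test latency after sc dosing. Response as %MPE = [(test – control)/(maximum latency – control) × 100]. ED50 with 95% confidence limits by unweighted least-squares linear regression.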

Mus musculus [4] = test: Antinociceptive activity in sc dosed mouse by hotplate method; assay type: functional
Procedure, shortened: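 Mouse hot-plate at 55.0 °C, animal in 10 cm glass cylinder. Two control latencies ≥10 min apart (normal 8–12 s). End point is jumping or paw licking. Tested 5 min after sc injection across a dose range. Response as %MPE = [(test – control)/(maximum latency – control) × 100]. ED50 with 95% confidence limits by unweighted least-squares linear regression.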

Mus musculus [5] = test: Activity in sc dosed mouse by hypothermia test; assay type: functional
Procedure, shortened: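 Rectal temperature in mice via thermistor probe inserted 24 mm, read just before and at several times after sc injection of saline or test compound. Change from pretreatment value per mouse. Ambient 21–24 °C. ED50 with 95% confidence limits by unweighted least-squares linear regression.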

Mus musculus [6] = test: Effect on locomotor activity in sc dosed mouse; assay type: functional
Procedure, shortened: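 Spontaneous activity: mice placed in individual photocell cages (28 × 16.5 cm) 5 min after sc dosing of 0.9% saline or test compound. Beam interruptions (two banks of eight cells) counted over the next 10 min.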

Sequence of Neuronal acetylcholine receptor subunit alpha-7 (P36544 whole entry): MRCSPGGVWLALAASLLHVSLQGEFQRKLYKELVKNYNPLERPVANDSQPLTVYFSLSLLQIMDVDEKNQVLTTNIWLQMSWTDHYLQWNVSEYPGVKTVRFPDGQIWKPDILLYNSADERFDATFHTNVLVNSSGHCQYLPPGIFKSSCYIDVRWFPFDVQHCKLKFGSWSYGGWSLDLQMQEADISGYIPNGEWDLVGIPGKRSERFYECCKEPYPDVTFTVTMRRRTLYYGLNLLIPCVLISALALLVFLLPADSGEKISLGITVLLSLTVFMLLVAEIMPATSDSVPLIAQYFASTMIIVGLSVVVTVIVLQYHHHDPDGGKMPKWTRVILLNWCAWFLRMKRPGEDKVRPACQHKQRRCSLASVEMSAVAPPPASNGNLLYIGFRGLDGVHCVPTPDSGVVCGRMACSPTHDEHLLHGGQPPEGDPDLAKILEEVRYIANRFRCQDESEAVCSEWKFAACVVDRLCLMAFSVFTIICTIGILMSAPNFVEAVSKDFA
Sequence of Neuronal acetylcholine receptor; alpha4/beta2 (P09483 whole entry): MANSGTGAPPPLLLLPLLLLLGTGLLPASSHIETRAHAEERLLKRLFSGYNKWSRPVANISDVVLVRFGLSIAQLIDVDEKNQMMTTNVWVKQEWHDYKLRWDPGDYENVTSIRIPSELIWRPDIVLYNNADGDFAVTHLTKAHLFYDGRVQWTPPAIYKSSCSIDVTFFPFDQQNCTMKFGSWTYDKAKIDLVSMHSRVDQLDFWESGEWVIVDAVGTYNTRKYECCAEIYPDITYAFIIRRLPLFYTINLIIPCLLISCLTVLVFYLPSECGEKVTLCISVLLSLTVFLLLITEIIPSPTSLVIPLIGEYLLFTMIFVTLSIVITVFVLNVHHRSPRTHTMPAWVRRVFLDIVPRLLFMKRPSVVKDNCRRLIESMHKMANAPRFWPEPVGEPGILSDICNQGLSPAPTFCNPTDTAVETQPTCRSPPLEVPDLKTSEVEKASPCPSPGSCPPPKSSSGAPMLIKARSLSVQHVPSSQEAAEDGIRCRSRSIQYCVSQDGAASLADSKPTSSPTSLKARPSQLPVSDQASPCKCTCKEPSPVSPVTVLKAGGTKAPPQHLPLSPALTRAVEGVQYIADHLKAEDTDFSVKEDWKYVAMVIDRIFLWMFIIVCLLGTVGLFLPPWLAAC
Sequence of Neuronal acetylcholine receptor; alpha4/beta2 (P12390 whole entry): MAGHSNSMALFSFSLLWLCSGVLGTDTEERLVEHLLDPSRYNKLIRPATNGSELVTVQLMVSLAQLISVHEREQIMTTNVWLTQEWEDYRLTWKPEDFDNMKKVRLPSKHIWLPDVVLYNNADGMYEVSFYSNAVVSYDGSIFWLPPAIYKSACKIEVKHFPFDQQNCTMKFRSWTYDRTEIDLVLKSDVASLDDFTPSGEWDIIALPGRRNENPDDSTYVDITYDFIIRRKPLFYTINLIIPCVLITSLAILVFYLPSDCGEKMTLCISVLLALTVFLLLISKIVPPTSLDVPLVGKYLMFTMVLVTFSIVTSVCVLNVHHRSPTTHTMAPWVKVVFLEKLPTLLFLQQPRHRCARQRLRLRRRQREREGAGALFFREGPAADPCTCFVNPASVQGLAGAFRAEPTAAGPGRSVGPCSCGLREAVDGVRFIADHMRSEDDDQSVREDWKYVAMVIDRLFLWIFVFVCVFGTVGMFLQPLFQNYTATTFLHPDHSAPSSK

| Compound | Ki [1] [nM] | Ki [2] [nM] | ED50 (Mus musculus [3]) [mg/kg] | ED50 (Mus musculus [4]) [mg/kg] | ED50 (Mus musculus [5]) [mg/kg] | ED50 (Mus musculus [6]) [mg/kg] |
| --- | --- | --- | --- | --- | --- | --- |
| Clc1ccc([C@H]2CC3CCC2[C@@H]3NCc2ccccc2)cn1 (relative stereo) | > 1000 | > 200 | – | – | – | – |
| Cl.Cl.Cl.N[C@H]1C2CCC1[C@@H](c1ccc(Cl)nc1)C2 (relative stereo) | 8.2 | > 700 | 4.5 | 2.9 | 3.4 | – |
| Clc1ccc([C@H]2CC3CCC2[C@H]3NCc2ccccc2)cn1 (relative stereo) | > 1000 | > 700 | – | – | – | – |
| Cl.N[C@@H]1C2CCC1[C@@H](c1ccc(Cl)nc1)C2 (relative stereo) | 10.9 | > 700 | 4.5 | 4.4 | 2.3 | 1.1 |
| Cl.Clc1ccc([C@H]2CC3CCC2N3)cn1 (some centres undefined) [EPIBATIDINE HYDROCHLORIDE] | – | 198 | 0.006 | 0.004 | 0.004 | 0.001 |
| CN1CCC[C@H]1c1cccnc1.Cl [NICOTINE HYDROCHLORIDE] | – | – | 1.3 | 0.65 | 1 | 0.5 |
